LANA-H2A inh = blockers of LANA interaction with H2A/H2B – biochemical, FP readout, HTS, primary screen | inhibition, % (no concentration beside the values) | cell-free LANA-H2A/H2B peptide, fluorescence polarization | hit rate 0.6% among 320,000; in the data active = inhibition mostly above about 10%, no sharp cut-off; inactive = mostly below about 6.7%
GPR7 antag = GPR7 receptor antagonists, primary screen, cell-based, fluorescence, single concentration | Neuropeptides B/W receptor type 1 (Homo sapiens), P48145 | GPR7-expressing cells, fluorescence antagonist assay | inhibition, % at 4.4 µM | hit rate 1.1% among 290,000 | AID 1861, 2009; in the data active = inhibition above about 16%, passing the limit was not always enough;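 note: cells stimulated with the agonist NPW; 0% = agonist with vehicle and 100% = vehicle without agonist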
TAAR1 antagonist = human TAAR1 antagonists, primary screen, Fluo-8 calcium fluorescence, CHO RD-HGA16 cells | hit rate 1.5% among 360,000 | Trace amine-associated receptor 1 (Homo sapiens), Q96RJ0 | inhibition, % at 3 µM | AID 624466, 2012 | antagonist;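 active = inhibition above a per-plate cutoff, the mean inhibition of test compounds on that plate plus 3 SD, cut at about 49% in these data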;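 note: 0% = DMSO plus EC80 beta-PEA response and 100% = DMSO alone without agonist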
Target sequence (Q96RJ0 whole entry, looked up): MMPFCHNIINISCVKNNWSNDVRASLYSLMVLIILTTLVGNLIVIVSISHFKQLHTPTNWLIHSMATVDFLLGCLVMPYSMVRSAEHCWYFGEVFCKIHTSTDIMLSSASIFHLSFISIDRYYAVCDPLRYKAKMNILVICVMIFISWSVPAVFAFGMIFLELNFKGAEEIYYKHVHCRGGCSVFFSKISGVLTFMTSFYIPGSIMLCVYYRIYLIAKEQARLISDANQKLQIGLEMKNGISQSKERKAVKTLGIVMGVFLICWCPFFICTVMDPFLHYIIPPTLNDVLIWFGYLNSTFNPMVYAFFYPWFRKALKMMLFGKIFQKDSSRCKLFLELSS
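Test system: RD-HGA16 CHO cells with stable hTAAR1 and Gα16 / Probe or stimulus: EC80 β-phenethylamine stimulus / Times: seeding 17-24 h prior, 75-min 37 °C, 30-min RT dye loading / Detection: Fluo-8 calcium-sensitive fluorescence / Read-out basis: % inhibition scaled between DMSO and EC80 PEA controls / Repeats: singlicate, one well per test compound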
TAAR1 agonist = human TAAR1 agonists, primary screen, Fluo-8 calcium fluorescence, CHO RD-HGA16 cells | AID 624467, 2012 | activation, % at 3 µM | hit rate 0.99% among 360,000 | vehicle wells 0%, saturating PEA agonist 100% | Trace amine-associated receptor 1 (Homo sapiens), Q96RJ0;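 active = activation above the mean activation of all test compounds in the run plus 3 SD, cut at about 38% in these data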
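Test system: RD-HGA16 (CHO) cells co-expressing Gα16 and hTAAR1 / Benchmarks: DMSO vehicle as 0%, PEA at EC100 as 100% / Repeats: no replicates (n 1) / Measure: % activation from peak over basal fluorescence ratio, DMSO-to-PEA scaled / Timing: 17-24 h plating, Fluo-8 75 min 37 °C, 30 min RT / Technique: kinetic Fluo-8 calcium fluorescence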
TRPN1 ag = zebrafish TRPN1 channel agonists, primary screen, cell-based, HEK293, calcium fluorescence; HEK293 zebrafish TRPN1-YFP, Fluo-8 calcium fluorescence; 100% = response to 87 µM carbachol; AID 1424, 2008; activation, % at 3 µM; hit rate 0.18% among 220,000; transient receptor potential cation channel N1 (TRPN1/NompC), Danio rerio;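 active = activation above its plate's cutoff, the mean activation of test wells on that plate plus 3 SD, cut at about 19% in these data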;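 note: 0% = DMSO alone and 100% = 87 µM carbachol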
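Material: zebrafish TRPN1-YFP in HEK293 cells; Doses: single test compound dose, 3 µM nominal, 0.3% DMSO; Timing: dye loading 1 h at 37 °C, then 30 min room temperature; Technique: intracellular calcium fluorescence with Fluo-8; Benchmarks: high carbachol 87 µM, low DMSO alone.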
TRPML3 agonist = human TRPML3 channel agonists, primary screen, cell-based, HEK293 TRPML3-YFP, Fluo-8 calcium fluorescence, 3 µM; Mucolipin-3 (Homo sapiens), Q8TDD5; 100% = the carbachol control signal; activation, % at 3 µM; hit rate 0.29% among 220,000;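 active = activation above its plate's cutoff, the mean activation of the plate's test wells plus 3 SD, cut at about 12% in these data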;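 note: 0% = DMSO only wells and 100% = carbachol wells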
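Test system – HEK293 line with stable expression of human TRPML3-YFP channel · Control set – carbachol 87 µM final as high control (100%), DMSO as low control (0%) · Signal – Fluo-8 calcium dye fluorescence, ex 470-495, em 515-575 nm · Incubation – 1-h 37 °C dye load, 5-s basal, 120-s post-compound reads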
GPR7 antag conf = GPR7 receptor antagonists, confirmation, cell-based, fluorescence, single concentration; AID 1952, 2009; shares compounds with GPR7 antag; GPR7-expressing cells, calcium fluorescence antagonist mode; inhibition, % at 4.4 µM; hit rate 52% among 2,400; in the data active = inhibition above about 24%;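 note: stimulated with the GPR7 agonist NPW; 0% = agonist plus vehicle and 100% = vehicle alone without agonist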
MCHR1 antagonist = MCHR1 antagonists in cells, counter-screen for GPR7 antagonist project, cell-based, fluorescence, human. hit rate 62% among 2,400. shares compounds with GPR7 antag. inhibition, % at 4.4 µM. MCHR1-expressing cells, fluorescence antagonist assay;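 note: 0% = vehicle with agonist and 100% = vehicle without agonist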
TAAR1 nonsel count = nonselective antagonists in TAAR1 counter-screen cells, counter-screen for hTAAR1 antagonist project, cell-based, fluorescence, calcium; shares compounds with TAAR1 antagonist; counterscreen cell line, antagonist mode; inhibition, % at 3 µM; hit rate 77% among 2,400;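 note: CHO-Ga16 host cells stimulated with ATP at an EC80 level; 0% = agonist EC80 plus vehicle and 100% = vehicle without agonist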
TAAR1 antag conf = human TAAR1 antagonists, retest of hits, confirmation, cell-based, fluorescence; hit rate 40% among 2,400; inhibition, % at 3 µM; TAAR1-expressing cells, fluorescence antagonist read-out; AID 651785, 2012; shares compounds with TAAR1 antagonist; in the data active = inhibition above about 49%;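 note: CHO-Ga16 host cells challenged with agonist PEA near its EC80; 0% = agonist at EC80 plus vehicle and 100% = vehicle with no agonist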
Ga16 nonsel ag = calcium activation in Ga16-expressing cells, counter-screen for TAAR1 antagonist project, cell-based, fluorescence. activation, % at 3 µM. agonist counterscreen. shares compounds with TAAR1 antagonist. hit rate 18% among 2,400; in the data active = activation above about 12%;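 note: 0% = vehicle wells and 100% = saturating stimulus response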
TAAR1 ag count = TAAR1 activation by candidate antagonists – cell-based, fluorescence, counter-screen for TAAR1 antagonist project; activation, % at 3 µM; shares compounds with TAAR1 antagonist; hit rate 2% among 2,400; hTAAR1 cell line, agonist mode; in the data active = activation above about 37%;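 note: CHO cells stably expressing TAAR1 with calcium dye readout; 0% = DMSO vehicle and 100% = full agonist response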
The depositor's hits bear a star; . = no result given. An excerpt weighted towards active compounds, which were near 3.4% of everything screened. Cut-off read from the data, not from the text of the source, unless noted: active = inhibition above about 22%; inactive = the rest.

SMILES	LANA-H2A inh	GPR7 antag	TAAR1 antagonist	TAAR1 agonist	TRPN1 ag	TRPML3 agonist	GPR7 antag conf	MCHR1 antagonist	TAAR1 nonsel count	TAAR1 antag conf	Ga16 nonsel ag	TAAR1 ag count
Cc1ccc(S(=O)(=O)N(C)[C@H]2C[C@H]3c4[nH]c5c(-c6ccccc6)cccc5c4CCN3C(=O)[C@H]2[C@H](C)O)cc1	.	.	44	3	.	.	.	.	.	.	.	.
CCc1noc(C)c1C(=O)OC(C)C(=O)Nc1cc([N+](=O)[O-])ccc1OC (stereo not given)	-4	.	-15	0	.	.	.	.	.	.	.	.
C/C(Nc1ccccc1C(F)(F)F)=C1/CCOC1=O	2	-11	-11	1	0	1	.	.	.	.	.	.
COc1ccc(Cn2ccnc2SCC(=O)Nc2ccc(F)cc2F)cc1	.	.	-9	-2	.	.	.	.	.	.	.	.
O=C(COc1cccc(NC(=O)c2cccc([N+](=O)[O-])c2)c1)c1ccc(F)cc1	-2	29*	78*	27	1	0	35*	70*	38*	58*	12*	20
Cc1ccccc1CN1CCc2c(OCC(=O)N3CCCc4ccccc43)cccc2C1=O	-7	22*	72*	12	7	1	31*	60*	41*	54*	11	8
Cc1cc(C)cc(NC(=O)Nc2ccc3c(c2)N(C)C(=O)CS3)c1	-6	25*	82*	7	4	2	30*	76*	43*	51*	11	7
